Measurements from ChEMBL document CHEMBL1777700, “Inhibition of multi-drug resistant HIV-1 reverse transcriptase by nucleoside β-triphosphates” (Bioorg Med Chem Lett, 2011).
Active and inactive are the calls of the source. The calls are words filed in the database; no cut-off is given here.

Assays:
[1] = biological target: Human immunodeficiency virus type 1 reverse transcriptase (Human immunodeficiency virus 1) (UniProt Q72547); assay: Inhibition of wild type HIV1 recombinant reverse transcriptase p66/p51 heterodimer […] after 10 mins by gel-based radiolabeled primer extension assay
[2] = biological target: Human immunodeficiency virus type 1 reverse transcriptase (Human immunodeficiency virus 1) (UniProt Q72547); assay: Inhibition of wild type HIV1 recombinant reverse transcriptase p66/p51 heterodimer at 10 to 100 uM after 10 mins by gel-based radiolabeled primer extension assay
Method in brief: (§1)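 Purified p66/p51 HIV-1 RT (10 nM) was added to start reactions containing 50 nM of a 40 nt DNA template annealed to a 5′ end-labeled 22 nt DNA primer. The mix held 200 μM dNTPs, 10 mM Tris-HCl pH 8.0, 80 mM NaCl and 6 mM MgCl2. Reactions ran 10 min at 37 °C and were stopped with formamide gel-loading buffer. Inhibitor was tested at 10 nM–1 mM in tenfold steps, with a no-inhibitor lane.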

[3] = biological target: Human immunodeficiency virus type 1 reverse transcriptase (Human immunodeficiency virus 1) (UniProt Q72547); assay: Inhibition of NNRTI-resistant HIV1 recombinant reverse transcriptase p66/p51 heterodimer up to 1 mM after 10 mins by gel-based radiolabeled primer extension assay; method in brief: as §1
[4] = test system: Human immunodeficiency virus type 1 reverse transcriptase (Human immunodeficiency virus 1), Q72547 [M184V,K65R,Y115F]; assay: Inhibition of NRTI-resistant HIV1 recombinant reverse transcriptase p66/p51 M184V/K65R/Y115F mutant at 100 uM after 10 mins by gel-based radiolabeled primer extension assay; method in brief: as §1
[5] = biological target: Human immunodeficiency virus type 1 reverse transcriptase (Human immunodeficiency virus 1) (UniProt Q72547); assay: Inhibition of NNRTI-resistant HIV1 recombinant reverse transcriptase p66/p51 heterodimer at 100 uM after 10 mins by gel-based radiolabeled primer extension assay; method in brief: as §1
[6] = biological target: Human immunodeficiency virus type 1 reverse transcriptase (Human immunodeficiency virus 1) (UniProt Q72547); assay: Inhibition of wild type HIV1 recombinant reverse transcriptase p66/p51 heterodimer at 10 nM after 10 mins by gel-based radiolabeled primer extension assay; method in brief: as §1
[7] = test system: Human immunodeficiency virus type 1 reverse transcriptase (Human immunodeficiency virus 1), Q72547 [M184V,K65R,Y115F]; assay: Inhibition of NRTI-resistant HIV1 recombinant reverse transcriptase p66/p51 M184V/K65R/Y115F mutant at 10 uM after 10 mins by gel-based radiolabeled primer extension assay; method in brief: as §1
[8] = test system: Human immunodeficiency virus type 1 reverse transcriptase (Human immunodeficiency virus 1), Q72547 [M184V,K65R,Y115F]; assay: Inhibition of NRTI-resistant HIV1 recombinant reverse transcriptase p66/p51 M184V/K65R/Y115F mutant at 10 nM after 10 mins by gel-based radiolabeled primer extension assay; method in brief: as §1
[9] = biological target: Human immunodeficiency virus type 1 reverse transcriptase (Human immunodeficiency virus 1) (UniProt Q72547); assay: Inhibition of NNRTI-resistant HIV1 recombinant reverse transcriptase p66/p51 heterodimer at 10 nM to 10 uM after 10 mins by gel-based radiolabeled primer extension assay

| SMILES | inhibition [1] | inhibition [2] | inhibition [3] | inhibition [4] | inhibition [5] | inhibition [6] | inhibition [7] | inhibition [8] | inhibition [9] |
| --- | --- | --- | --- | --- | --- | --- | --- | --- | --- |
| Cc1cn([C@H]2C[C@H](F)[C@@H](COP(=O)(OP(=O)(O)O)OP(=O)(O)O)O2)c(=O)[nH]c1=O | Active | Active | Active | Active |  |  |  |  |  |
| Nc1ncnc2c1ncn2[C@@H]1O[C@H](COP(=O)(OP(=O)(O)O)OP(=O)(O)O)[C@@H](O)[C@H]1O |  |  |  |  | Active | Active | Active | Active | inactive |
| Cc1cn([C@H]2C[C@H](N=[N+]=[N-])[C@@H](COP(=O)(OP(=O)(O)O)OP(=O)(O)O)O2)c(=O)[nH]c1=O |  |  |  |  | Active | Active | Active | Active | inactive |
| Cc1cn([C@H]2C=C[C@@H](COP(=O)(OP(=O)(O)O)OP(=O)(O)O)O2)c(=O)[nH]c1=O | Active | Active | Active | Active |  |  |  |  |  |
